Only some compounds are listed: those with a hit (about 2.7% of all), similar ones and a draw of the others.
PAFAH1B2 FP inh = PAFAH1B2 (human) inhibition; P68402; recombinant PAFAH1B2, FP-rhodamine activity probe, fluorescence polarization; inhibition, % at 3.39 µM; 1.2% of 340,000 active;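 active = inhibition above the mean of all tested compounds plus 3 SD, cut at about 24% in these data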;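 also: 0% = enzyme with DMSO and 100% = wells lacking PAFAH1B2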
Target sequence (P68402 whole entry, looked up): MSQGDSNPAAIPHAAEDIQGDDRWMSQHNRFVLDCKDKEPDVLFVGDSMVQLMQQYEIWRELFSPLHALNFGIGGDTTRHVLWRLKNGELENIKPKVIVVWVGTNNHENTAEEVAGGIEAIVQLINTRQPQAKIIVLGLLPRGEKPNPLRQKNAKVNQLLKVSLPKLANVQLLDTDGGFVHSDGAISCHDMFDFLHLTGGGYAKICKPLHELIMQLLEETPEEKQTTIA
pPAFAH FP inh = pPAFAH (human) enzyme inhibition | 1.5% of 330,000 active | inhibition, % at 3.39 µM | recombinant pPAFAH, FP-rhodamine probe fluorescence polarization;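 active = inhibition above the mean inhibition across the screen plus 3 SD, cut at about 25% in these data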;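 also: inhibitors block binding of the rhodamine activity-based probe so polarization drops; 0% = enzyme with DMSO and 100% = wells lacking pPAFAH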
Target sequence (Q13093 whole entry, looked up): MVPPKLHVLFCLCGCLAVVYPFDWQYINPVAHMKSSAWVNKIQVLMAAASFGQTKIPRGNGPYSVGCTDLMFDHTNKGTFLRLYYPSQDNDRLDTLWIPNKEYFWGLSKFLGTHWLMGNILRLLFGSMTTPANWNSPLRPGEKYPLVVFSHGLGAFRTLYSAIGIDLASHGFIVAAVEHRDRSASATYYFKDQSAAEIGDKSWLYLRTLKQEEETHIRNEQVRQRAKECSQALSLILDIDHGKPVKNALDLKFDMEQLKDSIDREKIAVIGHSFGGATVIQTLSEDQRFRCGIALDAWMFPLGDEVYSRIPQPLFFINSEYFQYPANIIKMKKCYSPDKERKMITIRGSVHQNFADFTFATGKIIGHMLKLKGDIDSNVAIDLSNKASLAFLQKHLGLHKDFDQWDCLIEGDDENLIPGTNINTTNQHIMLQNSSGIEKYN
ARFGAP1 inh = rat ARFGAP1 inhibition | Q62848 | Arfgap1-stimulated ARF1 GTP hydrolysis, GDP FP detection | inhibition, % at 16.5 µM | 0.26% of 360,000 active | AID 651572;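 active = inhibition above a per-plate limit, mean inhibition of low control wells plus 3 SD, cut at about 25% in these data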;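 also: 0% = DMSO wells with enzyme and 100% = wells lacking Arfgap1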
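Material: rat Arfgap1 GAP domain (His6, aa 1-136), purified enzyme. Also added: human ARF1(Δ1-17)-GTP substrate. Compound dosing: 16.5 µM single point, 1.26% DMSO. Timing: enzyme reaction 120 min at 25 °C after 20 min preincubation. Signal: GDP detection by fluorescence polarization. Read-out basis: percent inhibition of GAP-stimulated GDP formation, scaled between DMSO and no-Arfgap1 medians.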
ASAP1 GAP inh = blocks human ASAP1-stimulated Arf1 GTP hydrolysis; GDP FP detection; 0.19% of 360,000 active; Q9ULH1; AID 624377; inhibition, % at 16.5 µM; in the data active = inhibition above about 25%;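 also: 0% = vehicle with enzyme and substrate and 100% = no enzyme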
PAFAH1B3 FP inh = inhibitors of human PAFAH1B3. Q15102. recombinant PAFAH1B3, FP-rhodamine probe, fluorescence polarization. inhibition, % at 3.39 µM. 0.28% of 340,000 active. AID 492972;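 active = inhibition above the screen-wide average of all tested compounds plus 3 SD, cut at about 25% in these data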;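 also: 0% = enzyme with DMSO only and 100% = wells lacking PAFAH1B3 protein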
PAFAH2 inh = PAFAH2 (human) inhibition | 0.99% of 340,000 active | Q99487 | inhibition, % at 3.39 µM | AID 492956 | recombinant PAFAH2, FP-rhodamine activity probe, fluorescence polarization;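 active = inhibition above the mean over all tested compounds plus 3 SD, cut at about 30% in these data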;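 also: inhibitors block probe labeling of enzyme so polarization drops; 0% = enzyme with DMSO and 100% = wells lacking PAFAH2 protein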
PAFAH2 confirm = confirmation of human PAFAH2 inhibitors; shares compounds with PAFAH2 inh; recombinant PAFAH2, FP-rhodamine activity probe, fluorescence polarization; inhibition, % at 3.39 µM; 65% of 2,300 active; AID 493030;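 active = mean inhibition over three repeats above a set limit taken from the earlier primary screen, cut at about 30% in these data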;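 also: inhibitor blocks binding of rhodamine activity probe so polarization falls; 0% = enzyme with DMSO and 100% = wells lacking PAFAH2 protein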
Numbers without * were called inactive; · = no result given.

SMILES	PAFAH1B2 FP inh	pPAFAH FP inh	ARFGAP1 inh	ASAP1 GAP inh	PAFAH1B3 FP inh	PAFAH2 inh	PAFAH2 confirm
CCN(CC)S(=O)(=O)c1ccc(C)c(NC(=O)COC(=O)C=C(C)C)c1	2.2	7.4	-3.0	12.6	2.0	33.0*	47.6*
Cc1nn(C2CCS(=O)(=O)C2)c(Cl)c1/C=C/C(=O)OCC(=O)Nc1ccccc1OC(F)F (stereo not drawn)	4.1	0.1	-3.7	-1.6	-2.8	49.5*	43.3*
O=C(CN(Cc1cccs1)C(=O)CNS(=O)(=O)c1ccc(Cl)cc1)NCc1ccco1	15.6	5.2	0.7	-0.6	1.3	30.5*	27.7
COc1ccc(NC(=O)CN(C)C(=O)c2cccc(S(=O)(=O)N3CCN(c4ccc(F)cc4)CC3)c2)cc1	6.6	·	2.6	-23.0	-7.9	-3.4	·
O=C1NN=C2CCCCCCCCCCC12 (stereo not drawn)	·	·	-4.2	0.1	·	·	·
CC(C)(C)c1ccc(CC(=O)N2CCC2(C)C(=O)NCCC#N)cc1 (stereo not drawn)	·	·	-1.2	4.3	·	·	·
Cc1ccc(NC(=O)COC(=O)c2ccc(CN3CCCC3=O)cc2)c(Cl)c1	2.6	10.4	3.8	6.2	-0.1	69.1*	71.2*
CCOc1ccc(-n2c(SCC(=O)NCc3ccco3)nc3c(c2=O)SCC3)cc1	3.5	0.4	20.2	9.0	-2.4	2.8	·
O=C(COC(=O)C12CC3CC(CC(O)(C3)C1)C2)Nc1ccc(Cl)c(S(=O)(=O)N2CCOCC2)c1	3.9	4.0	9.4	-8.5	11.5	47.9*	24.5
COc1ccccc1S(=O)(=O)Nc1cccc(-c2nnc3n2CCCCC3)c1	-2.2	-1.2	-5.0	-1.8	9.1	3.6	·
COc1cc(N)c(Cl)cc1C(=O)OCC(=O)NCC1CCCCC1	-0.5	3.2	-12.2	0.2	6.0	60.0*	52.0*
CCOC(=O)c1sc(N2C(=O)C(O)=C(C(=O)c3ccc(C)o3)C2c2ccc(OC)c(OC)c2)nc1C (stereo not drawn)	1.2	5.5	-5.4	0.1	2.8	-1.5	·
CCc1ccc(NC(=O)COC(=O)CCc2nc3cc(S(=O)(=O)N(CC)CC)ccc3n2C)cc1	5.6	5.8	-4.3	-7.4	6.9	62.6*	74.7*
Cc1ccc(NC(=O)COC(=O)CCC(=O)c2cccs2)cc1S(=O)(=O)N1CCOCC1	4.8	6.5	1.4	-3.3	9.1	-1.1	·
Fc1ccc2nc(-c3ccc(CN4CCC(c5nc6ccccc6[nH]5)CC4)cc3)c(-c3ccccc3)nc2c1	·	·	13.4	2.7	·	·	·
CN(C(=O)c1ccccc1C(=O)OCC(=O)Nc1ccccc1)c1ccccc1	6.6	4.0	2.7	10.5	2.2	78.1*	77.1*
CCS(=O)(=O)N1Cc2ccccc2CC1C(=O)Nc1nnc(SCc2c(Cl)cccc2Cl)s1 (stereo not drawn)	5.7	1.8	18.4	-5.8	-8.9	51.6*	35.3*
Cc1cc(=O)oc2c1ccc1oc(/C(=N/O)c3ccccc3)c(C)c12	-1.5	4.2	12.8	2.1	-5.1	37.4*	28.9
C[C@H](CO)N1C[C@H](C)[C@H](CN(C)S(=O)(=O)c2cccs2)Oc2ncc(Br)cc2C1=O	·	·	-7.4	6.0	·	·	·
CCN(CC)c1ccc(/C=N/NC(=O)Nc2ccccc2)cc1	9.9	10.4	3.5	-6.7	6.2	6.2	·
O=C(COC(=O)c1n[nH]c2ccccc12)Nc1ccc(Cl)cc1[N+](=O)[O-]	9.3	-8.5	12.0	13.1	1.2	72.6*	64.2*
O=C(COC(=O)CCCN1C(=O)c2cccc3cccc(c23)C1=O)Nc1cccc(C(F)(F)F)c1	-10.6	1.9	1.4	-7.9	-8.6	35.5*	32.8*
C/C(=N/OC(=O)CC(C)C)c1cc(-c2ccc(Cl)cc2)no1	-0.5	8.1	-6.9	-0.4	9.1	56.8*	45.3*
CCOc1cc(C(=O)N2CCC(CC3CC(c4ccccc4)=NO3)(C(=O)NCc3ccc(OC)cc3)CC2)cc(OCC)c1OCC (stereo not drawn)	9.4	8.4	-4.0	21.1	-2.2	30.5*	-6.3
O=C(COC(=O)CNC(=O)c1ccccc1)NC12CC3CC(CC(C3)C1)C2	·	·	-5.0	0.0	·	·	·
SMILES	PAFAH1B2 FP inh	pPAFAH FP inh	ARFGAP1 inh	ASAP1 GAP inh	PAFAH1B3 FP inh	PAFAH2 inh	PAFAH2 confirm
Cc1ccc(C(=O)OCC(=O)NCc2ccco2)cc1C	3.9	5.1	-10.3	-1.1	4.0	58.6*	34.5*
Nc1ccn([C@@H]2O[C@H](C(=O)N3CCN(C(=O)C(F)(F)F)CC3)[C@@H](O)[C@H]2O)c(=O)n1	·	·	17.1	-2.1	·	·	·
O=C(COC(=O)c1ccc2c(c1[N+](=O)[O-])C(=O)c1ccccc1C2=O)NC1CC1	12.1	-4.4	12.4	-4.1	17.9	35.8*	24.1
CCS(=O)(=O)c1ccc(N=Nc2ccc(O)c3ncccc23)c(OC)c1	5.6	·	-5.5	9.7	10.9	2.6	·
Cc1ccc(C(=O)OCC(=O)Nc2ccc(Cl)cn2)s1	4.0	8.1	-0.5	-1.1	9.2	71.4*	62.6*
CCOC(=O)[C@]12CCCC=C1N(Cc1ccccc1)C(=O)[C@H](CC(=O)NCc1cccc3ccccc13)C2	·	·	-1.0	-2.1	·	·	·
COc1ccc(C(=O)OCC(=O)NC2CC2)cc1S(=O)(=O)N(C)Cc1ccccc1	3.7	20.9	-8.5	-1.4	3.6	53.8*	49.5*
Cc1ccc(C(=O)OCC(=O)Nc2ccccc2)cc1NC(=O)c1ccco1	-7.3	8.2	-6.4	-4.7	1.3	81.5*	81.2*
CNC(=O)C1CN(C(=O)c2cccc(S(=O)(=O)N3c4ccccc4CC3C)c2)c2ccccc2O1 (stereo not drawn)	-2.8	3.0	13.2	1.6	-3.6	4.6	·
CCN1CC(CN(C)Cc2nc(-c3ccco3)oc2C)CC1=O (stereo not drawn)	4.1	5.0	-8.3	-7.2	6.5	5.9	·
C=CCOC(=O)c1cc(-c2ccc(/C=C3\C(=O)NC(=O)C(C#N)=C3C)o2)ccc1Cl	12.3	·	-4.3	-4.5	11.4	42.4*	19.4
NS(=O)(=O)c1cccc(NC(=O)COC(=O)CC2CC3CCC2C3)c1 (stereo not drawn)	20.8	1.5	-10.9	4.9	5.5	34.6*	18.7
COc1cc(NC(=O)c2cc3ccccc3cc2O)c(OC)cc1Cl	1.9	9.1	9.8	6.8	7.9	5.8	·
COc1ccc(/C=C/C(=O)OCC(=O)Nc2ccc(Cl)cc2F)cc1S(=O)(=O)N1CCOCC1	2.5	2.3	-0.2	-0.5	3.7	72.6*	48.1*
COc1cc(C(=O)OCC(=O)NCCC2=CCCCC2)ccc1OCC(C)C	3.9	6.6	8.5	-10.9	-1.9	41.3*	42.8*
COC(=O)C1C2C=CC3(CN(CCc4ccccc4)C(=O)C13)O2 (stereo not drawn)	0.1	1.8	4.0	-11.9	-0.4	-4.0	·
O=C(COc1ccccc1Cl)Nc1ccc2[nH]c(=O)[nH]c2c1	7.1	·	-5.2	5.8	-0.8	4.3	·
C=CCn1c(SC(C)C(=O)Nc2ccc(Cl)cn2)nnc1C1CC1 (stereo not drawn)	-1.9	-5.8	7.2	-5.4	-5.0	-4.5	·

Screening data as filed in PubChem BioAssay.
